Source: publication PMC4469080 (Bioorganic & medicinal chemistry letters, 2015)
Like-named read-outs stand apart in the source and are kept apart here.

How the values were obtained:
mouse SR-BI [1] = biological target: T1, mouse SR-BI (Mus musculus, UniProt Q61009); assay: DiI-HDL uptake assay; assay type: cell-based; details: for activity in DiI uptake assay (in words): inhibition of SR-BI-mediated lipid uptake
T1 sequence (Q61009 1-509): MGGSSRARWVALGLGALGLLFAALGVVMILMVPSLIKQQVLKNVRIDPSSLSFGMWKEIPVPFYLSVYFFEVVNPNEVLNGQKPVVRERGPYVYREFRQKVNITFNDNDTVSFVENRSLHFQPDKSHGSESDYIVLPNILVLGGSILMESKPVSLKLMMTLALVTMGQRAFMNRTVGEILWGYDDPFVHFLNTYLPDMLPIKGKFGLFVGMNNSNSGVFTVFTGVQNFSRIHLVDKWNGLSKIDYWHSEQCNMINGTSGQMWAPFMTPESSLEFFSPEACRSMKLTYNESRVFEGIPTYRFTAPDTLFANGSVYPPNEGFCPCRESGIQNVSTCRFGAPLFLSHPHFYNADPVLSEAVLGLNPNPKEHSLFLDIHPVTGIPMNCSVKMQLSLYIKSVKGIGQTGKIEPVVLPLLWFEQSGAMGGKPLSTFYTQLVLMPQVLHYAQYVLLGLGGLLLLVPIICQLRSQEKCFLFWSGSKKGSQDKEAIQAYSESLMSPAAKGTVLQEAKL
Method in brief: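 CHO cells (ldlA line) overexpressing mouse SR-BI take up the fluorescent lipid DiI from DiI-labeled HDL particles. In the high-throughput screen, compounds were tested at 12.5 μM against 1 μM BLT-1 as the positive control. Plates with Z′ < 0.3 were excluded, and a counterscreen removed compounds that quenched DiI-HDL fluorescence in a dose-dependent manner. IC50 values came from retests of compounds as purified dry powders.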

Solubility in PBS = assay type: physicochemical; details: in PBS (with 1% DMSO)
mouse SR-BI [2] = biological target: T1, mouse SR-BI; details: read-out: IC50 in the primary assay; previous probes; cited from earlier work

Row | activity in DiI uptake assay (in words) (mouse SR-BI [1]) | SMILES | also measured
1 | – | C[C@@H]1CN([C@H](C)CO)C(=O)c2cc(NC(=O)Cc3cn(C)c4ccccc34)ccc2O[C@H]1CN(C)S(=O)(=O)c1ccc(Cl)cc1 [Compound 1a] | IC50 (mouse SR-BI [1]): 460 nM
2 | weak potency | C[C@@H]1CN([C@H](C)CO)C(=O)c2cc(NC(=O)Cc3cn(C)c4ccccc34)ccc2O[C@H]1CN(C)S(C)(=O)=O [Compound 1g] | solubility (Solubility in PBS): good solubility
3 | inactive | CC(C)NC(=O)Nc1cccc2c1O[C@@H](CN(C)S(=O)(=O)c1ccc(Cl)cc1)[C@H](C)CN([C@H](C)CO)C2=O [Compound 3] | –
4 | abrogated the activity | CC(C)NC(=O)Nc1ccc2c(c1)C(=O)N([C@H](C)CO)C[C@@H](C)[C@H](CN(C)S(=O)(=O)c1ccc(Cl)cc1)O2 [Compound 4] | –
5 | inactive | C[C@@H]1CN([C@H](C)CO)C(=O)c2cc(NC(=O)C3CCCCC3)ccc2O[C@H]1CN(C)C(=O)c1ccc(Cl)cc1 [Compound 5] | –
6 | – | C[C@@H]1CN([C@H](C)CO)C(=O)c2cc(NC(=O)C3CCCCC3)ccc2O[C@H]1CN(C)S(=O)(=O)c1cccc(Cl)c1 [Compound 6] | IC50 (mouse SR-BI [1]; DiI uptake assay, average of at least two measurements (Table 4, various analogs)): 800 nM
7 | inactive | C[C@@H]1CN([C@H](C)CN)C(=O)c2cc(NC(=O)Cc3cn(C)c4ccccc34)ccc2O[C@H]1CN(C)S(=O)(=O)c1ccc(Cl)cc1 [Compound 9] | –
8 | inactive | C[C@@H]1CN([C@H](C)CN(C)C)C(=O)c2cc(NC(=O)Cc3cn(C)c4ccccc34)ccc2O[C@H]1CN(C)S(=O)(=O)c1ccc(Cl)cc1 [Compound 10] | –
9 | only weakly active | COC[C@@H](C)N1C[C@@H](C)[C@H](CN(C)S(=O)(=O)c2ccc(Cl)cc2)Oc2ccc(NC(=O)NC(C)C)cc2C1=O [Compound 11] | –
10 | weak activity | CC(C)NC(=O)Nc1ccc2c(c1)C(=O)N(C(C)C)C[C@@H](C)[C@H](CN(C)S(=O)(=O)c1ccc(Cl)cc1)O2 [Compound 12] | –
11 | – | COCC(=O)n1ccc2cc(-c3csc(NC(=O)c4cc(OC)cc(OC)c4)n3)ccc21 [ML278] | IC50 (mouse SR-BI [2]): 6 nM
